In ChEMBL document CHEMBL1142889, “Synthesis and anticancer activity of a novel class of flavonoids: 2,4-diarylchromane[4,3-d]-delta(1,9b)-1,2,3-thiadiazolines” (Eur J Med Chem, 2007):
Values after ≈ are worked out from the molar mass of the structure shown.

Assays:
[1] = system: Bel-7402; assay: Antiproliferative activity against Bel7402 cells after 72 hrs by MTT assay; assay type: functional, cell-based; conditions: Homo sapiens, Bel-7402, 72 h
Method in brief: (§1)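 Cells were exposed to compound for 72 h. MTT in RPMI-1640 was then added and incubated for a further 4 h at 37 °C. Three replicate wells were used per point. IC50 for cell-viability inhibition was calculated from three independent experiments.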

[2] = Antiproliferative activity against ECA109 cells after 72 hrs by MTT assay; assay type: functional, cell-based; conditions: Homo sapiens, ECa-109, 72 h; method in brief: as §1
[3] = system: PC-3; assay: Antiproliferative activity against PC3 cells after 72 hrs by MTT assay; assay type: functional, cell-based; conditions: Homo sapiens, PC-3, 72 h; method in brief: as §1
[4] = system: MCF7; assay: Antiproliferative activity against MCF7 cells after 72 hrs by MTT assay; assay type: functional, cell-based; conditions: Homo sapiens, MCF7, 72 h; method in brief: as §1
[5] = system: HL-60; assay: Antiproliferative activity against HL60 cells after 72 hrs by MTT assay; assay type: functional, cell-based; conditions: Homo sapiens, HL-60, 72 h; method in brief: as §1
[6] = system: A549; assay: Antiproliferative activity against A549 cells after 72 hrs by MTT assay; assay type: functional, cell-based; conditions: Homo sapiens, A549, 72 h; method in brief: as §1
[7] = system: HL-60; assay: Induction of apoptosis in HL60 cells assessed as DNA fragmentation at 0.5 ug/mL after 48 hrs by flow cytometry; assay type: functional, Homo sapiens
Method in brief: (§2)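 HL-60 cells in exponential growth were treated for 48 h. They were washed twice in PBS and fixed in 70% ethanol at −20 °C. Cells were then RNase-treated for 1 h at 37 °C and stained with propidium iodide for 30 min at 4 °C. DNA content of 2 × 10⁴ cells was read by flow cytometry, and the sub-G0/G1 fraction was taken as apoptotic.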

[8] = system: HL-60; assay: Induction of apoptosis in HL60 cells assessed as DNA fragmentation at 1.0 ug/mL after 48 hrs by flow cytometry; assay type: functional, Homo sapiens; method in brief: as §2
[9] = system: HL-60; assay: Induction of apoptosis in HL60 cells assessed as DNA fragmentation at 2 ug/mL after 48 hrs by flow cytometry; assay type: functional, Homo sapiens; method in brief: as §2
[10] = system: CCRF S-180; assay: Antitumor activity against S180 cells inoculated in ICR mouse assessed as tumor weight at 80 mg/kg, ip after 8 days; assay type: functional; conditions: route intraperitoneal
Method in brief: (§3)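 S180 sarcoma was first passaged in mice for 7 days, then 2.5 × 10⁶ viable cells/mouse were injected s.c. into the armpit of female ICR mice. Compound was given i.p. once daily for 7 consecutive days, starting 24 h after inoculation. Group sizes were 10, or 20 for the saline control. Cyclophosphamide 50.0 mg/kg was the positive control. On day 8 tumors were excised and weighed, and inhibition = (C − T)/C × 100 using mean tumor weights.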

[11] = system: CCRF S-180; assay: Antitumor activity against S180 cells inoculated in ICR mouse assessed as inhibition at 80 mg/kg, ip after 8 days relative to control; assay type: functional; conditions: CCRF S-180, ip, 192 h, route intraperitoneal; method in brief: as §3
[12] = system: CCRF S-180; assay: Antitumor activity against S180 cells inoculated in ICR mouse assessed as inhibition at 50 mg/kg, ip after 8 days relative to control; parameters: scale not given: the % may be the effect or the level left; conditions: route intraperitoneal

SMILES	IC50 [1]	IC50 [3]	IC50 [4]	IC50 [5]	IC50 [6]	IC50 [2]	Activity [7]	Activity [8]	Activity [9]	Activity [10]	inhibition in vivo at 80 mg/kg [11]	Activity [12]
CCOC12SN(c3ccc(NC(C)=O)cc3Cl)N=C1c1ccccc1OC2(OCC)c1ccc(Cl)cc1 (racemic)	21.3 µg/mL (≈ 38.1 µM)	4.1 µg/mL (≈ 7.34 µM)	23.3 µg/mL (≈ 41.7 µM)	2.2 µg/mL (≈ 3.94 µM)	4.2 µg/mL (≈ 7.52 µM)	9.6 µg/mL (≈ 17.2 µM)	–	–	–	–	–	–
CCOC12SN(c3ccc([N+](=O)[O-])cc3Cl)N=C1c1cc(C)ccc1OC2(OCC)c1cc2c(cc1Cl)OCO2 (racemic)	> 50 µg/mL	> 50 µg/mL	> 25 µg/mL	> 25 µg/mL	> 50 µg/mL	> 50 µg/mL	–	–	–	–	–	–
CCOC12SN(c3ccc(S(C)(=O)=O)cc3Cl)N=C1c1ccccc1OC2(OCC)c1ccc(Cl)cc1 (racemic)	10.3 µg/mL (≈ 17.8 µM)	3.1 µg/mL (≈ 5.35 µM)	4.1 µg/mL (≈ 7.07 µM)	2.8 µg/mL (≈ 4.83 µM)	4.9 µg/mL (≈ 8.46 µM)	5.9 µg/mL (≈ 10.2 µM)	3.9%	25.3%	68.3%	0.63 g	48.2%	–
CCOC12SN(c3ccc(S(C)(=O)=O)cc3Cl)N=C1c1ccccc1OC2(OCC)c1ccc(OC)cc1 (racemic)	23.5 µg/mL (≈ 40.9 µM)	3.5 µg/mL (≈ 6.09 µM)	> 25 µg/mL	1.8 µg/mL (≈ 3.13 µM)	3.3 µg/mL (≈ 5.74 µM)	5.9 µg/mL (≈ 10.3 µM)	–	–	–	–	–	–
CCOC12SN(c3ccc(S(C)(=O)=O)cc3Cl)N=C1c1cc(C)ccc1OC2(OCC)c1ccc(Cl)cc1 (racemic)	7.3 µg/mL (≈ 12.3 µM)	6 µg/mL (≈ 10.1 µM)	2.5 µg/mL (≈ 4.21 µM)	6 µg/mL (≈ 10.1 µM)	10.3 µg/mL (≈ 17.4 µM)	11.5 µg/mL (≈ 19.4 µM)	–	–	–	–	–	–
CCOC12SN(c3ccc(S(C)(=O)=O)cc3Cl)N=C1c1cc(C)ccc1OC2(OCC)c1ccc(OC)cc1 (racemic)	40.4 µg/mL (≈ 68.6 µM)	0.6 µg/mL (≈ 1.02 µM)	> 25 µg/mL	0.6 µg/mL (≈ 1.02 µM)	1.1 µg/mL (≈ 1.87 µM)	1.5 µg/mL (≈ 2.55 µM)	–	–	–	–	–	–
CCOC12SN(c3ccc(NC(C)=O)cc3Cl)N=C1c1cc(C)ccc1OC2(OCC)c1ccc(Cl)cc1 (racemic)	10.5 µg/mL (≈ 18.3 µM)	2.4 µg/mL (≈ 4.19 µM)	19.8 µg/mL (≈ 34.6 µM)	1.3 µg/mL (≈ 2.27 µM)	2.5 µg/mL (≈ 4.37 µM)	4.1 µg/mL (≈ 7.16 µM)	–	–	–	–	–	–
O=P1(N(CCCl)CCCl)NCCCO1 (stereo not given) [CYCLOPHOSPHAMIDE ANHYDROUS]	–	–	–	–	–	–	–	–	–	–	–	45.4%
O=C1CC(c2ccccc2)Oc2ccccc21 (stereo not given) [FLAVANONE]	> 50 µg/mL	16.6 µg/mL (≈ 74 µM)	> 25 µg/mL	3.4 µg/mL (≈ 15.2 µM)	14.2 µg/mL (≈ 63.3 µM)	27.7 µg/mL (≈ 124 µM)	–	–	–	–	–	–

Now from value to molecule, other results behind:

IC50 [1]	IC50 [3]	IC50 [4]	IC50 [5]	IC50 [6]	SMILES	IC50 [2]	Activity [7]	Activity [8]	Activity [9]	Activity [10]	inhibition in vivo at 80 mg/kg [11]	Activity [12]
21.8 µg/mL (≈ 39.2 µM)	> 50 µg/mL	> 25 µg/mL	> 25 µg/mL	> 50 µg/mL	CCOC12SN(c3ccc([N+](=O)[O-])cc3Cl)N=C1c1cc(C)ccc1OC2(OCC)c1ccc(OC)cc1 (racemic)	> 50 µg/mL	–	–	–	–	–	–
> 50 µg/mL	> 50 µg/mL	> 25 µg/mL	> 25 µg/mL	> 50 µg/mL	CCOC12SN(c3ccc([N+](=O)[O-])cc3Cl)N=C1c1c(OC)cc(OC)c(Cl)c1OC2(OCC)c1ccccc1Cl (racemic)	> 50 µg/mL	–	–	–	–	–	–
> 50 µg/mL	15.8 µg/mL (≈ 24.7 µM)	> 25 µg/mL	6.7 µg/mL (≈ 10.5 µM)	> 50 µg/mL	CCOC12SN(c3ccc([N+](=O)[O-])cc3Cl)N=C1c1c(OC)cc(OC)c(Cl)c1OC2(OCC)c1ccc(Cl)cc1 (racemic)	> 50 µg/mL	–	–	–	–	–	–
> 50 µg/mL	> 50 µg/mL	> 25 µg/mL	> 25 µg/mL	> 50 µg/mL	CCOC12SN(c3ccc([N+](=O)[O-])cc3Cl)N=C1c1cc(C)ccc1OC2(OCC)c1cc(OC)c(OC)cc1Cl (racemic)	> 50 µg/mL	–	–	–	–	–	–
8.2 µg/mL (≈ 15.1 µM)	5.7 µg/mL (≈ 10.5 µM)	23.3 µg/mL (≈ 43 µM)	3.3 µg/mL (≈ 6.09 µM)	5.1 µg/mL (≈ 9.41 µM)	CCOC12SN(c3ccc([N+](=O)[O-])cc3Cl)N=C1c1ccccc1OC2(OCC)c1ccc(OC)cc1 (racemic)	9.6 µg/mL (≈ 17.7 µM)	–	–	–	–	–	–
11.8 µg/mL (≈ 21.6 µM)	4.1 µg/mL (≈ 7.5 µM)	15 µg/mL (≈ 27.5 µM)	2.2 µg/mL (≈ 4.03 µM)	3.8 µg/mL (≈ 6.95 µM)	CCOC12SN(c3ccc([N+](=O)[O-])cc3Cl)N=C1c1ccccc1OC2(OCC)c1ccc(Cl)cc1 (racemic)	6.9 µg/mL (≈ 12.6 µM)	–	–	–	–	–	–
18.6 µg/mL (≈ 33.2 µM)	> 50 µg/mL	> 25 µg/mL	> 25 µg/mL	7.8 µg/mL (≈ 13.9 µM)	CCOC12SN(c3ccc([N+](=O)[O-])cc3Cl)N=C1c1cc(C)ccc1OC2(OCC)c1ccc(Cl)cc1 (racemic)	14.8 µg/mL (≈ 26.4 µM)	–	–	–	–	–	–
> 50 µg/mL	7.3 µg/mL (≈ 11.8 µM)	> 25 µg/mL	16.8 µg/mL (≈ 27.1 µM)	> 50 µg/mL	CCOC12SN(c3ccc([N+](=O)[O-])cc3Cl)N=C1c1c(OC)cc(OC)c(Cl)c1OC2(OCC)c1ccc(C)cc1 (racemic)	7.3 µg/mL (≈ 11.8 µM)	–	–	–	–	–	–
> 50 µg/mL	19.2 µg/mL (≈ 30.2 µM)	> 25 µg/mL	23.2 µg/mL (≈ 36.4 µM)	17.7 µg/mL (≈ 27.8 µM)	CCOC12SN(c3ccc([N+](=O)[O-])cc3Cl)N=C1c1c(OC)cc(OC)c(Cl)c1OC2(OCC)c1ccc(OC)cc1 (racemic)	> 50 µg/mL	–	–	–	–	–	–
> 50 µg/mL	2.9 µg/mL (≈ 4.73 µM)	5.5 µg/mL (≈ 8.97 µM)	3.2 µg/mL (≈ 5.22 µM)	5.4 µg/mL (≈ 8.81 µM)	COc1cc(OC)c2c(c1Cl)OC(OC)(c1ccc(Cl)cc1)C1(OC)SN(c3ccc([N+](=O)[O-])cc3Cl)N=C21 (racemic)	5.7 µg/mL (≈ 9.3 µM)	–	–	–	–	–	–
24.8 µg/mL (≈ 36.8 µM)	> 50 µg/mL	12.6 µg/mL (≈ 18.7 µM)	5.6 µg/mL (≈ 8.31 µM)	14.5 µg/mL (≈ 21.5 µM)	CCOC12SN(c3ccc(S(C)(=O)=O)cc3Cl)N=C1c1c(OC)cc(OC)c(Cl)c1OC2(OCC)c1ccc(Cl)cc1 (racemic)	20.1 µg/mL (≈ 29.8 µM)	–	–	–	–	–	–
